Shown are actives, neighbours in structure and some others; about 2.6% of the full set was active somewhere.
LMPTP inh – LMPTP (human) inhibition; P24666; recombinant LMPTP-A, OMFP fluorogenic substrate, fluorescence intensity; inhibition, % at 20 µM; 0.22% of 360,000 active; AID 651560;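 active = compounds that cut the enzyme signal by at least half of the control window in the single-dose screen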
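Test system: LMPTP-A, protein tyrosine phosphatase of low molecular weight; Input: 0.625 nM enzyme; Incubation: 50 min dark incubation at room temperature; Signal: endpoint fluorescence intensity from OMFP dephosphorylation; Read-out basis: % inhibition versus control wells.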
rCAG RNA binder – molecules binding r(CAG) RNA repeats. r(CAG) RNA repeat, TO-PRO-1 dye displacement fluorescence. 1.3% of 370,000 active. inhibition, % at 3 µM;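 active = inhibition above the plate cutoff, the mean of all test compounds on that plate plus 3 SD, cut at about 35% in these data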;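 also: higher means more dye released from RNA so lower well fluorescence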
Scp1 inh – blocks human Scp-1 phosphatase activity; Recombinant Scp1, phosphopeptide, malachite green phosphate absorbance; 0.88% of 340,000 active; inhibition, % at 20 µM;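 active = inhibition above about 50% at 20 µM, limit read from the data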
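Material: truncated SCP-1 phosphatase (76-261aa) / Buffer or medium: 50 mM Tris acetate pH 5.5, 0.005% Tween-20, 10 mM MgCl2 / Compound dosing: one concentration, 20 µM, with 1.0% DMSO / Incubation: 45 min room-temperature reaction, 5 min colour, 30 min stabiliser / Detection: colorimetric free-phosphate detection, absorbance 630 nm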
STEP inh – blocks human striatal-enriched tyrosine phosphatase; 0.25% of 360,000 active; inhibition, % at 20 µM; recombinant STEP, OMFP fluorogenic substrate, fluorescence;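 active = inhibition at 20 µM, scaled per plate between control wells, above about 37%, limit read from the data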
Target sequence (P54829 whole entry, looked up): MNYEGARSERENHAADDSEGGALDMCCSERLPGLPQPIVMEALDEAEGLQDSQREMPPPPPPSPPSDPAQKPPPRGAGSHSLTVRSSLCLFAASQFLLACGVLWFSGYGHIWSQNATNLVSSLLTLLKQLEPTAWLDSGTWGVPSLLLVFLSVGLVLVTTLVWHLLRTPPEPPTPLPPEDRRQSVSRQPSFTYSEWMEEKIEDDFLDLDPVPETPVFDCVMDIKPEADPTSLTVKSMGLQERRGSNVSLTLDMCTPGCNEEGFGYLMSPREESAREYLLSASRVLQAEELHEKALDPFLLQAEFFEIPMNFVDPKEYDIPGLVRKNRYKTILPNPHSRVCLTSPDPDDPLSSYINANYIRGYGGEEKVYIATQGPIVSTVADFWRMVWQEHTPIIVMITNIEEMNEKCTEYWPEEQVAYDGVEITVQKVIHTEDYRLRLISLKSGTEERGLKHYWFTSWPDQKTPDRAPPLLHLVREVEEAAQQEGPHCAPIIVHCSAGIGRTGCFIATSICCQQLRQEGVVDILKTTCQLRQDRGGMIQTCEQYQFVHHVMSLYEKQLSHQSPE
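Assay system: isolated STEP enzyme. Buffer or medium: pH 6.0 Bis-Tris with DTT and Tween 20. Also added: fluorogenic phosphatase substrate OMFP at 25 µM final. Dosing: 20 µM, 1% DMSO. Timing: 20 min reaction, room temperature, in the dark. Measured by: fluorescence intensity, excitation 480 nm, emission 540 nm. Evaluation: normalized % inhibition.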
NadD block – NadD (S. aureus) enzyme inhibition; purified NadD enzyme, colorimetric absorbance read-out; inhibition, % at 20 µM; 0.78% of 360,000 active; in the data active = inhibition above about 26%
Scp1 confirm – Scp-1 (human) inhibition, single-dose confirmed; shares compounds with Scp1 inh; recombinant SCP-1 catalytic domain, phosphate release, malachite green absorbance; inhibition, % at 20 µM; 61% of 2,500 active; AID 540281
MG interference – counter-screen for Scp-1 inhibitors: colorimetric interference; Colorimetric interference counterscreen, malachite green absorbance 630 nm; 2,500 tested, under 10 active; AID 540313; shares compounds with Scp1 inh; apparent inhibition (interference), % at 20 µM;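 also: compounds added after enzyme reaction finished so only phosphate colour detection is probed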
Scp-1 Tm shift – binds human Scp-1, shifting its melting temperature. shares compounds with Scp1 inh. Recombinant SCP1, Sypro Orange thermal shift Tm. thermal shift relative to vanadate control, % at 40 µM. 25% of 1,500 active. AID 540329;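 active = substances whose mean melting-temperature shift, as a percentage of the reference inhibitor's shift, reaches about 5.3%, limit read from the data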
STEP conf – STEP (human) phosphatase inhibition, single concentration confirmation. inhibition, % at 20 µM. recombinant STEP, OMFP fluorogenic substrate, fluorescence. 32% of 520 active. shares compounds with STEP inh; call rule not given here
Hits are given with their value; n = inactive; x = no result given.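 The calls were made as follows, unless noted: active = inhibition of at least 30% at 20 µM; inactive = the rest.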

SMILES | LMPTP inh | rCAG RNA binder | Scp1 inh | STEP inh | NadD block | Scp1 confirm | MG interference | Scp-1 Tm shift | STEP conf
COc1ccc(C=Nn2c(-c3ccc(F)cc3)n[nH]c2=S)c(OC)c1OC | x | n | x | x | x | x | x | x | x
COc1ccc(S[C@]2(C(=O)N3CCCC3)CC(=O)N(C(=O)C3CC3)[C@@H]2c2ccc(OC)cc2)cc1 | x | n | x | x | x | x | x | x | x
O=C(NCCc1cccc(F)c1)c1cc2ccccn2n1 | x | n | x | x | x | x | x | x | x
O=C(CCc1ccccc1)NNC(=O)c1ccc(NC(=O)c2ccccc2)cc1 | 61 | n | 57 | 42 | n | 74 | n | n | 95
NS(=O)(=O)c1ccc(N=C2C(=O)Nc3ccccc32)cc1 | n | n | n | n | n | x | x | x | x
O=c1cc(-c2ccccc2)nc2nc(-c3ccco3)[nH]n12 | 51 | n | n | 86 | n | x | x | x | n
Cc1csc2c(=O)sc(NC(=O)c3cccs3)nc12 | 69 | n | 97 | 95 | n | 63 | n | n | n
Clc1ccc(Br)cc1-c1nc(-c2ccncc2)no1 | 72 | n | 102 | 65 | n | 35 | n | n | n
N#CCC[C@H]1CC[C@]2(CCCN(Cc3ccccc3)C2)O1 | x | n | x | x | x | x | x | x | x
CCN1CCN(CCCN(Cc2ccco2)C(=S)Nc2cc(Cl)ccc2C)CC1 | n | n | n | 41 | n | x | x | x | n
COc1cccc(Nc2nn3c(=O)c4ccccc4nc3s2)c1 | n | x | 60 | 82 | n | 58 | n | 6.1 | 47
O=[N+]([O-])c1cc(C=NN2CCN(Cc3ccccc3Cl)CC2)ccc1Cl | x | n | x | x | x | x | x | x | x
Cn1c2ccccc2c(=O)c2c(=O)n(C3CCCCCC3)c(C3CCCCC3)nc21 | n | n | 97 | 60 | n | n | n | x | n
NS(=O)(=O)c1ccc(CCNC(=O)C2Cc3ccccc3CN2C(=O)c2ccco2)cc1 (stereo not drawn) | n | n | n | n | n | x | x | x | x
CCOC(=O)c1c(-c2ccc(OC)cc2)csc1NC(=O)CCN1C(=O)c2ccccc2C1=O | n | x | n | n | n | x | x | x | x
CCOc1ccc(C(=O)Nc2ccc(NC(=O)c3ccccc3)c(C)c2)cc1[N+](=O)[O-] | n | n | 78 | 44 | n | 59 | n | n | n
Cc1nn2c(CN(C(=O)COc3ccccc3)c3ccccc3)nnc2c2ccccc12 | n | n | n | 122 | n | x | x | x | n
O=[N+]([O-])c1ccc(/C=N/n2c(-c3cccnc3)n[nH]c2=S)cc1 | n | n | 60 | 56 | n | 52 | n | n | n
CCc1c(C)sc2nc3c(C(=O)N4CCOCC4)cc(C(=O)c4ccccc4O)cn3c(=O)c12 | n | n | n | n | n | x | x | x | x
COc1ccc(-c2cnnc(N/N=C/c3ccc(-c4ccc([N+](=O)[O-])cc4)o3)n2)cc1 | 57 | n | 108 | 50 | n | 49 | n | n | n
NC(=O)COc1ccc(/C=N\NC(=O)c2ccc(-c3ccccc3)cc2)cc1 | n | n | 86 | 85 | n | 56 | n | n | n
Cc1ccc(C)c(N(CC(=O)NC2CCCC2)C(=O)c2cc3cc4cc(C)ccc4nc3s2)c1 | n | n | n | n | n | x | x | x | x
O=C(Nc1ncc(Cc2ccccc2)s1)C1=NCCN1 | n | n | n | n | n | x | x | x | x
C=C(C)CSc1nnc(-c2cc(-c3ccccc3)n[nH]2)n1N | x | n | x | x | x | x | x | x | x
CCOC(=O)c1sc2nc3c(SCC(=O)O)cc(C(=O)c4ccccc4O)cn3c(=O)c2c1C | 93 | n | 53 | 98 | n | 59 | n | 7.5 | 98

Bioassay records as filed in PubChem.
